Reference: PMC3556183 (Journal of neuroendocrinology, 2013)
Ends that are not written are not given here.

What was measured:
PNX antiserum = details: rabbit polyclonal antiserum; ref Phoenix Pharmaceuticals, Inc; cited from earlier work
[1] = system: Antibodies used in the EIA; experiment: Cross-reactivity of the antibodies used in the phoenixin EIA; format: binding
[2] = system: dispersed, primary rat pituitary cultures; experiment: Static incubation of dispersed anterior pituitary cells, hormone release; format: cell-based; details: for GnRH-stimulated LH release: female pituitary cultures, overnight (24-hour) pretreatment, then GnRH for one hour, Figure 3A and B
Method in brief: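 Rat anterior pituitary cells were trypsin-dispersed and cultured 48 h in tubes (MEM, 10% horse serum, 37°C). Cultures were pretreated 24 h with medium or peptide fragments. Medium was replaced by M199 with 0.1% BSA, 2×10⁻⁵ M bacitracin and 20 mM HEPES, with the same pretreatment. Cells were incubated 30 or 60 min at 37°C ± GnRH, and the incubation was ended by centrifugation. LH was measured by RIA (RP-3 standards) as mean ± SEM.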

[3] = system: pituitary and ovary cell membranes; experiment: Preliminary binding of phoenixin-20 to pituitary and ovary cell membranes; parameters: species or system rat; details: data not shown; for displacement of phoenixin-20 binding: pituitary and ovary cell membranes, female rat donors
GnRH receptor [4] = experiment: RT-PCR of GnRH receptor mRNA in dispersed primary pituitary cell cultures; format: cell-based, rat
Method in brief: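 Dispersed primary rat anterior pituitary cultures were pretreated overnight with the peptide: male cultures with or without GnRH, female cultures without GnRH. RNA was extracted and reverse-transcribed with oligo d(T) and MMLV RT. SYBR Green real-time PCR was run with primer efficiencies >85%. Changes were calculated by delta delta Ct, normalised to HPRT-1, and compared by t test.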

[5] = system: dispersed pituitary cells from random cycle, female donors; experiment: Dynamic; format: cell-based, rat; details: 1000nM phoenixin-20 for 24 hours
Method in brief: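 Rat anterior pituitary cells from random-cycle females, trypsin-dispersed (0.1%), cultured 48 h at 37°C in MEM with 10% horse serum. Pretreated 24 h with medium or 1000nM amidated 20-residue peptide, resuspended in M199/0.1% BSA/bacitracin/20 mM HEPES; ~2 million cells perifused on Bio-Gel P2 columns (0.05 ml/min). Peptide present throughout. 5-min fractions: basal, 10 nM GnRH 50 min, medium 50 min, 60 mM KCl 10 min, medium 40 min. LH by RIA (RP-3 standards); mean ± SEM.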

cFos = experiment: RT-PCR of cFos message in alphaT3-1 gonadotroph cells; format: cell-based, mouse; details: alphaT3-1 cells; not shown
GnRH receptor [6] = experiment: RT-PCR of GnRH receptor message in alphaT3-1 gonadotroph cells; format: cell-based, mouse; details: alphaT3-1 cells; normalized to GAPDH; Figure 3E
Method in brief: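 Mouse αT3-1 gonadotroph cells were exposed to the peptide. RNA was reverse-transcribed using oligo d(T) and MMLV reverse transcriptase. GnRH receptor message was quantified by SYBR Green real-time PCR with primer efficiencies >85%, using the delta delta Ct method with GAPDH normalisation. Groups were compared by t test.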

male pituitary cells = experiment: LH release from similarly prepared male pituitary cells; format: cell-based, rat; details: Supplemental Figure 2

## DVQPPGLKVWSDPF-NH2 [phoenixin-14]
PNX antiserum
  cross-reactivity with PNX antiserum in radioimmunoassay: 100%
[1]
  cross-reaction with the antibodies used in the EIA: 100%
[2]
  GnRH-stimulated LH release: potentiated

## angiotensin II (DRVYIHPF; Angiotensin-2; UniProt P01019 25-32, looked up) [reference compound]
[1]
  cross-reaction with the antibodies used in the EIA: 0%

## gonadotropin releasing hormone [gonadotropin-releasing hormone]
[3]
  displacement of phoenixin-20 binding: not displaced

## phoenixin
GnRH receptor [4]; dispersed pituitary cultures pretreated with phoenixin, medium alone, Figure 3D
  GnRH receptor messenger RNA: increased
GnRH receptor [4]; primary pituitary cell cultures from female donors, Figure 3G
  GnRH receptor expression in the absence of GnRH: significantly increased
[2]; dispersed, primary rat pituitary cultures, data not shown
  basal release of LH, ACTH, prolactin, growth hormone, or TSH: did not alter

## phoenixin-20: 20 amino acid amidated form of phoenixin (AGIVQEDVQPPGLKVWSDPF-NH2; UniProt C0HLM6 47-66, looked up)
PNX antiserum
  cross-reactivity with PNX antiserum in radioimmunoassay: 100%
[5]; 10 nM GnRH, Figure 3C
  LH release when GnRH was included in the perifusate: significantly enhanced
[5]; then perifusion columns, no GnRH
  basal LH release during perifusion: did not alter
[3]; tissues from female rat donors, preliminary experiments
  specific binding to pituitary and ovary cell membranes: bound specifically
[1]
  cross-reaction with the antibodies used in the EIA: 100%
GnRH receptor [4]; dispersed male anterior pituitary cell cultures, overnight pretreatment, Figure 3D
  ability of GnRH to upregulate the expression of GnRH receptor: potentiated
cFos
  cFos message: failed to attain significance
[2]
  GnRH-stimulated LH release: potentiated
GnRH receptor [6]
  GnRH receptor message: increase
Male pituitary cells
  LH release compared to medium alone: no differences

## urocortin (DNPSLSIDLTFHLLRTLLELARTQSQRERAEQNRIIFDSV; ends and bridges not checked; UniProt P55089 83-122, looked up)
[3]
  displacement of phoenixin-20 binding: not displaced
